Bioassay records from PubChem.
FGF22 binding-1 – shifts melting point of recombinant human FGF22. 340,000 tested, 1.5% active. AID 651658. activity (Tm shift, normalised), % at 9.99 µM. recombinant FGF22 thermal shift, SYPRO orange fluorescence; percent of sucrose octasulfate shift, DMSO zero;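 active = mean Tm shift, scaled 0 neutral to 100 positive control, at about 1.3% or above, every replicate too, limit read from the data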
Target sequence (Q9HCT0 whole entry, looked up): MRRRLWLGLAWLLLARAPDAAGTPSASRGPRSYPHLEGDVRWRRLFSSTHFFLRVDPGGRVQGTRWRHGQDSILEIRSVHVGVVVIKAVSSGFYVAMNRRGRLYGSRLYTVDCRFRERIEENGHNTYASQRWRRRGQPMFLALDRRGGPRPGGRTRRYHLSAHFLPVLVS
ERp5 block – blocks human ERp5 reductase activity on insulin; AID 651711; Q15084; inhibition, % at 9.99 µM; ERp5 insulin aggregation, absorbance 650 nm, 90 min; 350,000 tested, 0.05% active;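 active = mean replicate inhibition above about 25%, with every replicate also reaching it, limit read from the data, passing the limit was not always enough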
FN deposit inh – fibronectin deposition inhibition | AH1F fibroblasts, Alexa488-fibronectin deposition fluorescence, overnight | inhibition, % at 12.6 µM | 350,000 tested, 0.086% active | AID 743247;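 active = mean inhibition across replicates of 30% or more, regardless of how many single replicates reach that level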;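 note: positive control wells lacked labelled fibronectin entirely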
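Material: AH1F fibroblasts assembling fluorescent fibronectin matrix; amount: 10000 AH1F cells/well; medium: DMEM, 2% serum; reagent: Alexa488-fibronectin, 24 nM final in well; dosing: single compound dose, delivered by pin transfer; incubation: 1 h adhesion, overnight exposure; detection: fluorescence after three HBSS washes, excitation 485 nm, emission 525 nm; measure: fibronectin deposition inhibition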
PDI turbidity – blocks human protein disulfide isomerase activity; PDI insulin aggregation turbidity, A650, 90 min; inhibition, % at 10 µM; 350,000 tested, 0.052% active;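 active = mean inhibition across replicates of 30% or more, whatever share of single replicates reach that level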
MLL AF4-AF9 inh – MLL-AF4/AF9 protein interaction inhibition | AlphaScreen, biotin-AF4 peptide binding to FLAG-AF9 | 350,000 tested, 0.47% active | P42568 | inhibition, % at 10 µM;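 active = every replicate reaching a set inhibition limit, whatever the replicate mean, cut at about 25% in these data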;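 note: 0% = plate neutral control median and 100% = total signal loss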
ARNT-TACC3 inh – disrupts binding between human ARNT and TACC3 | inhibition, % at 9.99 µM | Q9Y6A5 | AlphaScreen His-ARNT PAS-B/GST-TACC3 binding, luminescence; TACC3 fragment carries E629A point mutation | 390,000 tested, 0.66% active;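 active = mean inhibition of replicates at least 50% and at least half of replicates each reaching 50%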;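 note: 0% = complete ARNT plus TACC3 wells and 100% = ARNT alone without TACC3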
FGF22 binding-2 – FGF22 (human) binding in thermal shift; shares compounds with FGF22 binding-1; recombinant FGF22 thermal shift, SYPRO orange fluorescence; thermal shift activity, °C (ΔTm) at 38 µM; 1,000 tested, 2% active; AID 720646;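 active = fitted rise in melting shift crosses a set limit at or below the top valid dose tested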
SYPRO no-protein – shows thermal shift signal without protein, FGF22 counter-screen | AC50, µM (series often up to 38 µM) | compound-only SYPRO orange thermal shift counter-screen, no protein | AID 743019 | shares compounds with FGF22 binding-1 | 1,000 tested, 2% active;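 active = rising signal whose fitted curve reaches the 0.54 level within the top valid dose, showing a melting point, actives reach about 13 µM in these data; inactive = the rest, including activity in the opposite direction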; note: value is where the raw curve crosses a fixed level and not half-maximal
Numbers without * were called inactive; i = inactive; . = no result shown; [ ] = remark or other dose. A selection: hits, their analogues and other compounds. The true share with any hit is near 2.1%.

SMILES	FGF22 binding-1	ERp5 block	FN deposit inh	PDI turbidity	MLL AF4-AF9 inh	ARNT-TACC3 inh	FGF22 binding-2	SYPRO no-protein
O=C(NNC(=O)C1CC1)c1ccc(-c2ccccc2)cc1	-0.1	-3.8	.	3.8	2.5	0.7	.	.
C[C@@H]1CN([C@H](C)CO)C(=O)c2cc(N(C)C)ccc2O[C@@H]1CN(C)CC1CCCCC1	1.4*	1.5	-2.4	.	4.4	-1.7	0.27[42 µM]	i
C[C@@H]1CN([C@@H](C)CO)C(=O)c2cc(NS(=O)(=O)c3cn(C)cn3)ccc2O[C@@H]1CN(C)CC1CC1	1.4*	3.2	.	.	-1.3	-10.3	0.037[42 µM]	i
O=C(COC(=O)c1ccccc1Br)NCCC1=CCCCC1	23.9*	-1.4	5.8	1.1	-3.8	-3.8	0.053	i
CN1c2ccc(C#Cc3cccnc3)cc2[C@H]2[C@H](CCN2S(=O)(=O)c2cccc(F)c2)[C@H]1CO	0.2	-1.1	6.0	.	-0.3	-7.9	.	.
Cc1cccc(NC(=O)Nc2ccc(S(N)(=O)=O)cc2)c1	1.7*	1.1	0.7	-0.4	.	.	0.096	10.9µM*
O=C(Nc1nccs1)c1ccc(S(=O)(=O)NCC2CCCCC2)cc1	.	.	2.2	-0.8	.	4.8	.	.
O=C(c1ccccn1)N1CC[C@@H]2[C@@H](CO)Nc3ccc(Br)cc3[C@@H]21	0.0	-8.1	-5.8	.	-2.0	13.2	.	.
N#Cc1nc(COc2ccccc2F)oc1NCCCn1ccnc1	.	.	-0.9	-6.0	.	9.7	.	.
C[C@@H]1CN([C@@H](C)CO)C(=O)CCCn2cc(nn2)CO[C@@H]1CN(C)S(=O)(=O)c1ccc(F)cc1	-0.1	-3.2	2.0	.	-1.0	2.2	.	.
O=C(O)c1ccc(Cl)c(S(=O)(=O)Nc2ccc(S(=O)(=O)N3CCCC3)cc2)c1	1.4*	.	0.3	-6.8	-1.9	-8.4	-0.133	i
O=C(N/N=C/c1ccncc1)c1cccc(NC(=O)c2ccc(Cl)cc2)c1	2.4*	-0.5	-18.3	26.3	0.2	-9.3	0.066	i
Cc1nc(N)nc(N)c1-c1ccc(Cl)c(Cl)c1	0.1	-1.7	.	16.0	5.2	-3.1	.	.
CCCNC(=O)Nc1ccc2c(c1)C(=O)N(C)C[C@H](OC)[C@@H](C)CN(C(=O)c1ccccc1F)[C@H](C)CO2	1.7*	0.6	-1.3	.	-0.8	8.0	0.056	i
C[C@@H]1CN([C@H](C)CO)C(=O)c2c(c3ccccc3n2C)-c2ccccc2CO[C@@H]1CN(C)S(=O)(=O)c1cccc(C#N)c1	0.3	3.9	11.2	.	4.2	1.5	.	.
O=C(CCNC(=O)c1ccccc1Cl)Nc1nc2ccc(F)cc2s1	2.7*	4.5	2.7	2.0	0.1	.	0.035	i
O=C(c1cccnc1)N1CC(=O)N2[C@H](C1)[C@@H](c1ccc(/C=C/c3ccccc3)cc1)[C@@H]2CO	.	-2.7	.	.	9.1	.	.	.
C[C@@H]1CN([C@H](C)CO)S(=O)(=O)c2ccc(-c3cncnc3)cc2O[C@@H]1CN(C)C(=O)CN(C)C	15.3*	-0.8	-8.0	.	-3.2	-4.5	0.109	i
O=C(N/N=C/c1ccc(Cl)cc1)c1ccc2nc[nH]c2c1	2.5*	-1.9	.	2.2	2.6	.	0.017	i
COc1ccc(-c2ccc([C@@H]3[C@H]4CN(C(=O)c5ccc6c(c5)OCO6)CCCCN4[C@H]3CO)cc2)cc1	0.2	0.8	.	.	-8.8	-3.4	.	.
O=C(N/N=C/c1ccc(O)cc1)c1cccc(N/N=C/c2ccc(O)cc2)c1	1.7*	-0.4	6.7	7.7	6.4	.	0.261	i
